Where a SMILES comes first, the peptide text is derived from it.
Legend:
Rattus norvegicus [1] = experiment: Change in mean arterial pressure measured 5 min after intra arterial administration at 0.4 mg/kg to male rats.; assay type: functional, Artery; parameters: unit not given here
Summary of the method: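 Conscious, freely moving male Sprague-Dawley rats (240–280 g) with arterial catheters; peptide in saline given IA as a 100-µL bolus (100 µg). MAP recorded by pressure transducer, calculated as [[…] + diastolic]. Baseline set by saline vehicle injection before dosing; change read 5 min post-dose relative to pre-dose control. Mean ± SEM, n ≥ 3.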

Rattus norvegicus [2] = experiment: Plasma histamine level of the peptide after intra arterial administration at time 5 min in rats; assay type: functional, organism-based
Rattus norvegicus [3] = experiment: Plasma histamine level of the peptide after intra arterial administration at time 0 min in rats; assay type: functional, organism-based

Structure (SMILES)	Delta MAP (Rattus norvegicus [1])	Plasma histamine (Rattus norvegicus [2])	Plasma histamine (Rattus norvegicus [3])
CC[C@H](C)[C@H](NC(=O)[C@H](Cc1ccc(O)cc1)NC(=O)[C@H](Cc1c[nH]cn1)NC(=O)[C@H](CCCN=C(N)N)NC(=O)[C@H](CC(C)C)NC(=O)[C@H](C)NC(=O)[C@H](CO)NC(=O)[C@H](Cc1ccc(O)cc1)NC(=O)[C@H](Cc1ccc(O)cc1)NC(=O)[C@H](CCCN=C(N)N)NC(=O)[C@H](C)N)C(=O)N[C@@H](CC(N)=O)C(=O)N[C@@H](CC(C)C)C(=O)N[C@H](C(=O)N[C@H](C(=O)N[C@@H](CCCN=C(N)N)C(=O)N[C@@H](CCC(N)=O)C(=O)N[C@@H](CCCN=C(N)N)C(=O)N[C@@H](Cc1ccc(O)cc1)C(=O)N[C@@H](Cc1ccc(O)cc1)C(=O)O)[C@@H](C)O)[C@@H](C)CC	-8.35	–	–
CC[C@H](C)[C@H](NC(=O)[C@H](Cc1ccc(O)cc1)NC(=O)[C@H](Cc1c[nH]cn1)NC(=O)[C@H](CCCN=C(N)N)NC(=O)[C@H](CC(C)C)NC(=O)[C@H](C)NC(=O)[C@H](CO)NC(=O)[C@H](Cc1ccc(O)cc1)NC(=O)[C@H](Cc1ccc(O)cc1)NC(=O)[C@H](CCCN=C(N)N)NC(=O)[C@H](C)NC(C)=O)C(=O)N[C@@H](CC(N)=O)C(=O)N[C@@H](CC(C)C)C(=O)N[C@H](C(=O)N[C@H](C(=O)N[C@@H](CCCN=C(N)N)C(=O)N[C@@H](CCC(N)=O)C(=O)N[C@@H](CCCN=C(N)N)C(=O)N[C@@H](Cc1ccc(O)cc1)C(N)=O)[C@@H](C)O)[C@@H](C)CC	12	31.1 ng/mL	16 ng/mL
CC[C@H](C)[C@H](NC(=O)[C@H](Cc1ccc(O)cc1)NC(=O)[C@H](Cc1c[nH]cn1)NC(=O)[C@H](CCCN=C(N)N)NC(=O)[C@H](CC(C)C)NC(=O)[C@H](C)NC(=O)[C@H](CO)NC(=O)[C@H](Cc1ccc(O)cc1)NC(=O)[C@H](Cc1ccc(O)cc1)NC(=O)[C@H](CCCN=C(N)N)NC(=O)[C@H](C)N)C(=O)N[C@@H](CC(N)=O)C(=O)N[C@@H](CC(C)C)C(=O)N[C@H](C(=O)N[C@H](C(=O)N[C@@H](CCCN=C(N)N)C(=O)N[C@@H](CCC(N)=O)C(=O)N[C@@H](CCCN=C(N)N)C(=O)N[C@@H](Cc1ccc(O)cc1)C(=O)O)[C@@H](C)O)[C@@H](C)CC	-4.75	–	–
CC[C@H](C)[C@H](NC(=O)[C@H](Cc1ccccc1)NC(=O)[C@H](Cc1c[nH]cn1)NC(=O)[C@H](CCCN=C(N)N)NC(=O)[C@H](CC(C)C)NC(=O)[C@H](C)NC(=O)[C@H](CO)NC(=O)[C@H](Cc1ccccc1)NC(=O)[C@H](Cc1ccccc1)NC(=O)[C@H](CCCN=C(N)N)NC(=O)[C@H](C)N)C(=O)N[C@@H](CC(N)=O)C(=O)N[C@@H](CC(C)C)C(=O)N[C@H](C(=O)N[C@H](C(=O)N[C@@H](CCCN=C(N)N)C(=O)N[C@@H](CCC(N)=O)C(=O)N[C@@H](CCCN=C(N)N)C(=O)N[C@@H](Cc1ccccc1)C(N)=O)[C@@H](C)O)[C@@H](C)CC (H-ARFFSALRHFINLITRQRF-NH2)	12.33	–	–
CC[C@H](C)[C@H](NC(=O)[C@H](Cc1ccccc1)NC(=O)[C@H](Cc1c[nH]cn1)NC(=O)[C@H](CCCN=C(N)N)NC(=O)[C@H](CC(C)C)NC(=O)[C@H](C)NC(=O)[C@H](CO)NC(=O)[C@H](Cc1ccc(O)cc1)NC(=O)[C@H](Cc1ccccc1)NC(=O)[C@H](CCCN=C(N)N)NC(=O)[C@H](C)N)C(=O)N[C@@H](CC(N)=O)C(=O)N[C@@H](CC(C)C)C(=O)N[C@H](C(=O)N[C@H](C(=O)N[C@@H](CCCN=C(N)N)C(=O)N[C@@H](CCC(N)=O)C(=O)N[C@@H](CCCN=C(N)N)C(=O)N[C@@H](Cc1ccccc1)C(N)=O)[C@@H](C)O)[C@@H](C)CC (H-ARFYSALRHFINLITRQRF-NH2)	3	–	–
CC[C@H](C)[C@H](NC(=O)[C@H](Cc1ccccc1)NC(=O)[C@H](Cc1c[nH]cn1)NC(=O)[C@H](CCCN=C(N)N)NC(=O)[C@H](CC(C)C)NC(=O)[C@H](C)NC(=O)[C@H](CO)NC(=O)[C@H](Cc1ccccc1)NC(=O)[C@H](Cc1ccc(O)cc1)NC(=O)[C@H](CCCN=C(N)N)NC(=O)[C@H](C)N)C(=O)N[C@@H](CC(N)=O)C(=O)N[C@@H](CC(C)C)C(=O)N[C@H](C(=O)N[C@H](C(=O)N[C@@H](CCCN=C(N)N)C(=O)N[C@@H](CCC(N)=O)C(=O)N[C@@H](CCCN=C(N)N)C(=O)N[C@@H](Cc1ccccc1)C(N)=O)[C@@H](C)O)[C@@H](C)CC (H-ARYFSALRHFINLITRQRF-NH2)	7.66	–	–
CC(C)C[C@H](NC(=O)[C@H](C)NC(=O)[C@H](CO)NC(=O)[C@H](Cc1ccc(O)cc1)NC(=O)[C@H](Cc1ccc(O)cc1)NC(=O)[C@H](CCCN=C(N)N)NC(=O)[C@H](C)N)C(N)=O (H-ARYYSAL-NH2)	3.33	–	–
CC(C)C[C@H](NC(=O)[C@H](C)NC(=O)[C@H](CO)NC(=O)[C@H](Cc1ccc(O)cc1)NC(=O)[C@H](Cc1ccc(O)cc1)NC(=O)[C@H](CCCN=C(N)N)NC(=O)[C@H](C)N)C(=O)N[C@@H](CCCN=C(N)N)C(N)=O (H-ARYYSALR-NH2)	4.67	–	–
CC[C@H](C)[C@H](NC(=O)[C@H](Cc1ccccc1)NC(=O)[C@H](Cc1c[nH]cn1)NC(=O)[C@H](CCCN=C(N)N)NC(=O)[C@H](CC(C)C)NC(=O)[C@H](C)NC(=O)[C@H](CO)NC(=O)[C@H](Cc1ccc(O)cc1)NC(=O)[C@H](Cc1ccc(O)cc1)NC(=O)[C@H](CCCN=C(N)N)NC(=O)[C@H](C)N)C(=O)N[C@@H](CC(N)=O)C(=O)N[C@@H](CC(C)C)C(=O)N[C@H](C(=O)N[C@H](C(=O)N[C@@H](CCCN=C(N)N)C(=O)N[C@@H](CCC(N)=O)C(=O)N[C@@H](CCCN=C(N)N)C(=O)N[C@@H](Cc1ccccc1)C(N)=O)[C@@H](C)O)[C@@H](C)CC (H-ARYYSALRHFINLITRQRF-NH2)	-6	–	–
CC(C)C[C@H](NC(=O)[C@H](C)NC(=O)[C@H](CO)NC(=O)[C@H](Cc1ccc(O)cc1)NC(=O)[C@H](Cc1ccc(O)cc1)NC(=O)[C@H](CCCN=C(N)N)NC(=O)[C@H](C)N)C(=O)N[C@@H](CCCN=C(N)N)C(=O)N[C@@H](Cc1c[nH]cn1)C(=O)N[C@@H](Cc1ccc(O)cc1)C(N)=O (H-ARYYSALRHY-NH2)	-12	–	–
CC[C@H](C)[C@H](NC(=O)[C@H](Cc1ccc(O)cc1)NC(=O)[C@H](Cc1c[nH]cn1)NC(=O)[C@H](CCCN=C(N)N)NC(=O)[C@H](CC(C)C)NC(=O)[C@H](C)NC(=O)[C@H](CO)NC(=O)[C@H](Cc1ccc(O)cc1)NC(=O)[C@H](Cc1ccc(O)cc1)NC(=O)[C@H](CCCN=C(N)N)NC(=O)[C@H](C)N)C(=O)N[C@@H](CC(N)=O)C(=O)N[C@@H](CC(C)C)C(=O)N[C@H](C(=O)N[C@H](C(N)=O)[C@@H](C)O)[C@@H](C)CC (H-ARYYSALRHYINLIT-NH2)	0	–	–

Source: ChEMBL document CHEMBL1125502, “Structural requirements for neuropeptide Y18-36-evoked hypotension: a systematic study” (1992)
